One molecule from ChEMBL document CHEMBL3758106, “Antitumor Activity of Americanin A Isolated from the Seeds of Phytolacca americana by Regulating the ATM/ATR Signaling Pathway and the Skp2-p27 Axis in Human Colon Cancer Cells” (J Nat Prod, 2015) can be followed below.

The test system of assay [1] is HCT-116. The experiment in a line: Induction of cell cycle arrest in human HCT116 cells assessed as accumulation at S phase at 30 uM after 48 hrs by propidium iodide staining-based flow cytometric analysis in presence of RNase A (reference value: 16.2%). The format is functional.
Assay [2] has as its system HCT-116. The experiment in a line: Induction of apoptosis in human HCT116 cells assessed as dead cells at 7.5 uM after 48 hrs by annexin V-FITC/propidium iodide staining-based flow cytometric analysis (reference value: 2%). It counts as functional. In general terms: Flow cytometry measures light scatter and fluorescence of single cells or particles in a stream.
Assay [3] concerns HCT-116. In words: Induction of apoptosis in human HCT116 cells assessed as viable cells at 7.5 uM after 48 hrs by annexin V-FITC/propidium iodide staining-based flow cytometric analysis (reference value: 91.2%). The format is functional. The note with it: HCT-116, 48 h, read-out: Activity.
Assay [4] has as its system HCT-116. The experiment in a line: Induction of apoptosis in human HCT116 cells assessed as late apoptotic cells at 15 uM after 48 hrs by annexin V-FITC/propidium iodide staining-based flow cytometric analysis (reference value: 5.2%). The format is functional.
In assay [5] the test system is HCT-116. In words: Induction of apoptosis in human HCT116 cells assessed as early apoptotic cells at 15 uM after 48 hrs by annexin V-FITC/propidium iodide staining-based flow cytometric analysis (reference value: 1.6%). The format is functional.
For assay [6], the system named is HCT-116. The experiment in a line: Induction of apoptosis in human HCT116 cells assessed as decrease in Bcl2 expression at 7.5 to 30 uM after 48 hrs by Western blot analysis. It counts as functional, cell-based. In outline:
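HCT116 cells exposed 48 h; Western blot of RIPA lysates (BCA quantification, SDS-PAGE, PVDF, overnight primary antibodies at 4 °C, HRP secondary, ECL).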
On the technique in general: In western blotting, separated proteins are transferred to a membrane and probed.

For assay [7], the system named is HCT-116. In words: Induction of reactive oxygen species in human HCT116 cells at 7.5 uM after 48 hrs by DCFH-DA staining-based flow cytometric analysis (reference value: 5.1%). It counts as functional.
Assay [8] concerns HCT-116. The experiment in a line: Induction of reactive oxygen species in human HCT116 cells at 30 uM after 48 hrs by DCFH-DA staining-based flow cytometric analysis (reference value: 5.1%). The format is functional. Summed up:
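HCT116 cells seeded overnight, then exposed to test compounds, alone or with NAC, for 48 h in complete medium. Loaded with 20 μM DCFH-DA for 30 min; intracellular ROS in 20 000 cells per group read by flow cytometry as histograms.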

Assay [9] deals with HCT-116. In words: Induction of apoptosis in human HCT116 cells assessed as early apoptotic cells at 30 uM after 48 hrs by annexin V-FITC/propidium iodide staining-based flow cytometric analysis (reference value: 1.1%). It counts as functional.
Assay [10] relates to HCT-116. In words: Induction of apoptosis in human HCT116 cells assessed as cleaved caspase 3 level at 30 uM up to 24 hrs by Western blot analysis. It counts as functional, cell-based.
Assay [11] has as its system HCT-116. The experiment in a line: Induction of apoptosis in human HCT116 cells assessed as cleaved caspase 3 level at 30 uM up to 24 hrs by Western blot analysis in presence of NAC. It counts as functional, cell-based.
The test system of assay [12] is HCT-116. In words: Induction of cell cycle arrest in human HCT116 cells assessed as accumulation at sub-G1 phase at 15 uM after 24 hrs by propidium iodide staining-based flow cytometric analysis in presence of RNase A (reference value: 1.5%). It counts as functional.
Assay [13] in a line: Downregulation of CDK2 expression in human HCT116 cells at 7.5 to 30 uM after 24 hrs by Western blot analysis. It counts as functional, cell-based. The conditions noted are these: HCT-116. Summed up:
(§1)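 HCT116 cells exposed 24 h in complete medium; lysed in RIPA buffer (pH 8.0), protein by BCA, equal loads run on 8–13% SDS-PAGE, PVDF transfer, blocked in 5% BSA/TBST, primary antibodies overnight at 4 °C, HRP secondaries 2 h RT, ECL detection; β-actin as loading control.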

Assay [14] is described as follows: Antiproliferative activity against human HCT116 cells assessed as cell viability after 72 hrs by SRB assay. The format is functional, cell-based. The note with it: HCT-116, 72 h. Summed up:
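HCT116 cells in 96-well plates exposed 24, 48 or 72 h; TCA fixation, 0.4% SRB staining, dye solubilised in 10 mM Tris pH 10.0, absorbance at 515 nm; viability relative to solvent-treated control.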
For orientation: The SRB assay estimates cell density from bound dye.

Assay [15] is described as follows: Upregulation of phosphorylated ATR expression in human HCT116 cells at 1 hr by Western blot analysis. The format is functional, cell-based. The note with it: HCT-116.
Assay [16] in a line: Upregulation of MDM2 expression in human HCT116 cells at 7.5 to 30 uM after 24 hrs by Western blot analysis. The format is functional, cell-based. The conditions noted are these: HCT-116.
Assay [17] has as its target Serine-protein kinase ATM/ATR (Homo sapiens) (UniProt Q13315+Q13535). In words: Activation of ATM/ATR in human HCT116 cells assessed as increase in Chk1 phosphorylation at S345 at 7.5 to 30 uM after 24 hrs by Western blot analysis. The note with it: HCT-116. The format is cell-based. Summed up:
as §1

A short description of assay [18]: Decrease in Skp2 expression in human HCT116 cells at 7.5 to 30 uM after 24 hrs by western blot analysis. It counts as functional, cell-based. The conditions noted are these: HCT-116. In outline:
as §1

In assay [19] the target is Cullin-1/S-phase kinase-associated protein 1 (Homo sapiens) (UniProt Q13616+P63208). The experiment in a line: Inhibition of Cul-1/Skp1 protein interaction in human HCT116 cells after 24 hrs by immunoprecipitation assay. The format is cell-based. The conditions noted are these: HCT-116. In outline: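 Protein measured by Bradford, equal amounts pulled down with anti-Cul-1 antibody on Protein G sepharose at 4 °C. Eluates boiled in Laemmli buffer with 2-mercaptoethanol and probed by Western blot.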

A further assay has as its system K562. In words: Antiproliferative activity against human K562 cells after 24 to 72 hrs by SRB assay. The format is functional, cell-based. Summed up: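 Cells grown in 96-well plates (RPMI 1640; MRC-5 in MEM, 10% FBS, antibiotics) with compound […]; fixed in 10% TCA 30 min at 4 °C, stained 0.4% SRB in 1% acetic acid 1 h, dye dissolved in 10 mM Tris pH 10.0, A515 read; viability as % of solvent control, IC50 by nonlinear regression; mean of three independent experiments.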

Assay [20] deals with Mus musculus. In words: Upregulation of p27 in human HCT116 cells xenografted in nude mouse at 5 to 10 mg/kg, ip administered 3 times per week measured on day 41 by Western blot analysis. The format is functional, organism-based. The note with it: HCT-116. Summed up:
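HCT116 xenografts in nude mice dosed ip at 5 or 10 mg/kg three times weekly to day 41. Portions of the excised frozen tumors were thawed on ice, homogenized in complete lysis buffer, protein quantified by Bradford, and p21, p27 and Skp2 assessed by Western blot with β-actin as internal control.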

Assay [21] has as its system Mus musculus. In words: Upregulation of p27 in human HCT116 cells xenografted in nude mouse at 5 to 10 mg/kg, ip administered 3 times per week measured on day 41 by H and E staining-based phase contrast microscopic analysis. It counts as functional, organism-based. The note with it: HCT-116. Summed up:
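Tumors excised from the xenograft study (ip 5 or 10 mg/kg three times weekly, day 41) were formalin-fixed and paraffin-embedded. Sections were probed with antibody, detected by LSAB/HRP, counterstained with H&E and photographed under an inverted phase-contrast microscope.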

For assay [22], the system named is Mus musculus. In words: Downregulation of Skp2 in human HCT116 cells xenografted in nude mouse at 5 to 10 mg/kg, ip administered 3 times per week measured on day 41 by […]. It counts as functional, organism-based. The note with it: HCT-116. In outline:
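Formalin-fixed, paraffin-embedded xenograft sections (mice dosed ip three times weekly) probed with antibodies, detected by LSAB/HRP, counterstained with H&E, imaged by inverted phase-contrast microscopy.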

Assay [23] relates to HCT-116. The experiment in a line: Antiproliferative activity against human HCT116 cells after 5 to 40 uM by SRB assay. It counts as functional, cell-based. The conditions noted are these: TDE = time-dependent effect.

By IC50 is commonly meant the concentration at which inhibition is half-maximal.

Calls of active or inactive are those of the source. The rule behind the calls is not given here.

Cullin-1/S-phase kinase-associated protein 1 (Homo sapiens), sequence (P63208 whole entry, looked up): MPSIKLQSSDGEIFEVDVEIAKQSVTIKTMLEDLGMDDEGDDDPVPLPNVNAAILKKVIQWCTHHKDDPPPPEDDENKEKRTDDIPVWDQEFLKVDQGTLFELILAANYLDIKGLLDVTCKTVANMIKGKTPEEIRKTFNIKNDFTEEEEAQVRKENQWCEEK
Cullin-1/S-phase kinase-associated protein 1 (Homo sapiens), sequence (Q13616 whole entry, looked up): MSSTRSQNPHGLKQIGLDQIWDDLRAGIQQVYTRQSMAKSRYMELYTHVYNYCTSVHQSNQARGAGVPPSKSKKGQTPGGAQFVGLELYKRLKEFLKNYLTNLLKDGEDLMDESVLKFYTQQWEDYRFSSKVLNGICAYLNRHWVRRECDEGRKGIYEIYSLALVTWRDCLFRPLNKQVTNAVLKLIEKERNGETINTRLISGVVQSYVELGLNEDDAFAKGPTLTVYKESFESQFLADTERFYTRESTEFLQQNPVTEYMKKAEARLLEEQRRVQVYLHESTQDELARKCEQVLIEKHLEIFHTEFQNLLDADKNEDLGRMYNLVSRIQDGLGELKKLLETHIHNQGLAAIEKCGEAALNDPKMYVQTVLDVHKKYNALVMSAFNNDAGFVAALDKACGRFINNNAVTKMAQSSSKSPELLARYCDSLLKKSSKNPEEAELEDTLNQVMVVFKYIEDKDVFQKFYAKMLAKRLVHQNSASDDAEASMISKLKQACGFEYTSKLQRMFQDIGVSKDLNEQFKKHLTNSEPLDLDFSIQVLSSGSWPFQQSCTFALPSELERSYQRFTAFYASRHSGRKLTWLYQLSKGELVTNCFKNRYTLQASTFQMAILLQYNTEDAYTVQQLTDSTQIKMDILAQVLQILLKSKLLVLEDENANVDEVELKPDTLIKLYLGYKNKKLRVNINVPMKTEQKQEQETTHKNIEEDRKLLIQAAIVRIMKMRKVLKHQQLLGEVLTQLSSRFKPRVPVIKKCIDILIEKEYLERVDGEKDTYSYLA

Take `O=C/C=C/c1ccc2c(c1)O[C@@H](CO)[C@H](c1ccc(O)c(O)c1)O2` [AMERICANIN A]: the Activity with HCT-116 [1] is recorded as 8.4%; in the assay on HCT-116 [2] it was 2%; in the assay with HCT-116 [4], 11.1%; in the assay with HCT-116 [5], 12.2%; with HCT-116 [7], 5.2%; in the assay on HCT-116 [8], 47.4%. Besides, the Activity with HCT-116 [9] is 7%; with HCT-116 [12], 3%; in [15] it was “Dose-dependent effect”; in assay [17], “Dose-dependent effect”; with HCT-116 [23] it was “tde”. Besides, the viability at 7.5 µM in the assay on HCT-116 [3] came to 84.6%. Also, the result (with HCT-116 [6]; with HCT-116 [10]; in [13]; in assay [16]; in [18]; in the assay on Mus musculus [20]) was Active. Further, the result in the assay with Mus musculus [21] and with Mus musculus [22] was Active. The outcome in the assay with HCT-116 [11] was inactive. Further, the IC50 in [14] amounted to 8.7 µM; with K562, 12.9 µM. The inhibition result in [19] is “inactive”.
